Measured values reported in ChEMBL document CHEMBL3044661, “Antifungal clerodane diterpenes from Macaranga monandra (L) Muell. et Arg. (Euphorbiaceae)” (J Agric Food Chem, 2003).
Calls of active or inactive are those of the source. The rule behind the calls is not given here.

How the values were obtained:
[1] = tested on: Colletotrichum gloeosporioides; assay: Growth inhibition of Colletotrichum gloeosporioides at < / = 30 uM after 48 to 72 hr by microtiter assay; type: functional, organism-based
In short: (§1)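 96-well broth microassay. Conidia came from 7–10-day PDA cultures, were filtered through miracloth and set photometrically (625 nm %T curve) to 1.0×10^6 conidia/mL. Final doses were 0.3, 3.0 and 30.0 µM, in duplicate. Plates ran at 24 ± 1 °C with a 12-h photoperiod. A620 was read at 48 and 72 h. Percent inhibition (n = 4) was taken relative to untreated growth controls (n = 32). Split-plot design, replicated twice in time.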

Phomopsis obscurans [2] = assay: Growth stimulation of Phomopsis obscurans at low concentration by microtiter assay; type: organism-based; details: paraphomopsis obscurans, in vivo
In short: (§2)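 96-well broth microassay against Phomopsis viticola or P. obscurans. Conidial inoculum was filtered and photometrically set to 1.0×10^6 conidia/mL. Final doses were 0.3, 3.0 and 30.0 µM, in duplicate. Incubation was at 24 ± 1 °C with a 12-h photoperiod, and A620 was recorded at 120 h. Mean percent inhibition (n = 4) was taken against untreated positive controls (n = 32). Split-plot design, replicated twice in time.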

Colletotrichum acutatum [3] = assay: Growth stimulation of Colletotrichum acutatum at low concentration by microtiter assay; type: organism-based; details: in vivo; in short: as §1
Colletotrichum fragariae [4] = assay: Antifungal activity against Colletotrichum fragariae assessed as zone of inhibition at 100 ug/ml after 4 days by TLC bioautographic analysis; type: functional; details: 96 h, read-out: IZ
In short: (§3)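 TLC bioautography on silica gel GF plates with fluorescent indicator. Compounds were spotted in a dose series at final 3.12–100 µg/mL. Plates were sprayed three times with conidia at final 3.0×10^5 conidia/mL in potato-dextrose broth with 0.1% Tween-80, then held in a moisture chamber at 24 ± 1 °C with a 12-h photoperiod. Inhibition zones (mm) were read at 4 d and reported as mean ± SD.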

[5] = tested on: Colletotrichum gloeosporioides; assay: Antifungal activity against Colletotrichum gloeosporioides assessed as zone of inhibition at 100 ug/ml after 4 days by TLC bioautographic analysis; type: functional; details: 96 h, read-out: IZ; in short: as §3
Fusarium oxysporum = assay: Growth inhibition of Fusarium oxysporum at < / = 30 uM after 48 to 72 hr by microtiter assay; type: functional, organism-based; in short: as §1
Colletotrichum fragariae [6] = assay: Growth inhibition of Colletotrichum fragariae at < / = 30 uM after 72 hr by microtiter assay; type: functional, organism-based; in short: as §1
Diaporthe ampelina = assay: Growth inhibition of Diaporthe ampelina at 30 uM after 120 hr by microtiter assay; type: functional; details: read-out: GI; in short: as §2
Botrytis cinerea = assay: Growth inhibition of Botryotinia fuckeliana at 30 uM after 48 hr by microtiter assay; type: functional; details: read-out: GI; in short: as §1
Phomopsis obscurans [7] = assay: Growth inhibition of Phomopsis obscurans at 30 uM after 120 hr by microtiter assay; type: functional; details: Paraphomopsis obscurans, read-out: GI; in short: as §2
[8] = tested on: Colletotrichum gloeosporioides; assay: Growth stimulation of Colletotrichum gloeosporioides at low concentration by microtiter assay; type: organism-based; details: in vivo; in short: as §1
Colletotrichum fragariae [9] = assay: Antifungal activity against Colletotrichum fragariae assessed as zone of inhibition at 25 ug/ml after 4 days by TLC bioautographic analysis; type: functional; details: 96 h, read-out: IZ; in short: as §3
Colletotrichum fragariae [10] = assay: Antifungal activity against Colletotrichum fragariae assessed as zone of inhibition at 50 ug/ml after 4 days by TLC bioautographic analysis; type: functional; details: 96 h, read-out: IZ; in short: as §3
Colletotrichum acutatum [11] = assay: Growth inhibition of Colletotrichum acutatum at < / = 30 uM after 48 to 72 hr by microtiter assay; type: functional, organism-based; in short: as §1

| Activity (Phomopsis obscurans [2]) | Activity (Colletotrichum acutatum [3]) | Activity [8] | Structure (SMILES) | growth inhibition (GI) [1] | zone of inhibition at 100 µg/mL (Colletotrichum fragariae [4]) [mm] | zone of inhibition at 100 µg/mL [5] [mm] | growth inhibition (GI) (Fusarium oxysporum) | growth inhibition (GI) (Colletotrichum fragariae [6]) | inhibition of growth at 30 µM (Diaporthe ampelina) [%] | inhibition of growth at 30 µM (Botrytis cinerea) [%] | inhibition of growth at 30 µM (Phomopsis obscurans [7]) [%] | zone of inhibition at 25 µg/mL (Colletotrichum fragariae [9]) [mm] | zone of inhibition at 50 µg/mL (Colletotrichum fragariae [10]) [mm] | growth inhibition (GI) (Colletotrichum acutatum [11]) |
| --- | --- | --- | --- | --- | --- | --- | --- | --- | --- | --- | --- | --- | --- | --- |
| Dose-dependent effect and tde | Dose-dependent effect and tde | Dose-dependent effect and tde | CC1=CC(=O)C[C@@H]2[C@@](C)(CC/C(C)=C/C(=O)O)[C@H](C)CC[C@@]12C [2-OXO-KOLAVENIC ACID] | inactive | 8 | 0 | inactive | inactive | 46 | 23 | 8 | 6 | 8 | inactive |
| Dose-dependent effect and tde | Dose-dependent effect and tde | Dose-dependent effect and tde | CC1=CCC[C@@H]2[C@@](C)(CC/C(C)=C/C(=O)O)[C@H](C)CC[C@@]12C [KOLAVENIC ACID] | inactive | 9 | 9.5 | inactive | inactive | 50 | 23 | 26 | 5 | 8.5 | inactive |
